TAAR1 ag – human TAAR1 agonism. Q96RJ0. CHO RD-HGA16 TAAR1, Fluo-8 calcium fluorescence; vehicle wells 0%, saturating PEA agonist 100%. activation, % at 3 µM. hit rate 0.99% among 360,000. AID 624467;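 active = activation above the mean activation of all test compounds in the run plus 3 SD, cut at about 38% in these data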
Target sequence (Q96RJ0 whole entry, looked up): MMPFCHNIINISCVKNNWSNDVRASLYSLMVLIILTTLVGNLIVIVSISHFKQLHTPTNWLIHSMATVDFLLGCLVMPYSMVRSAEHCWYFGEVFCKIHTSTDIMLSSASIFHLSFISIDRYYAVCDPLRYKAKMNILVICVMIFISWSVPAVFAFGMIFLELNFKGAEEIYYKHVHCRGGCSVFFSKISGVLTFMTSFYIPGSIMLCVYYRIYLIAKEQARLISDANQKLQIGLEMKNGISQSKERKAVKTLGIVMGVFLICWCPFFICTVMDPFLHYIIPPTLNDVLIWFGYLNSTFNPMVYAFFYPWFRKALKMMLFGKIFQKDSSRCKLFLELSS
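Test system: RD-HGA16 (CHO) cells co-expressing Gα16 and hTAAR1; dosing: one-point dosing at 3 µM (nominal); timing: 17-24 h seeding, 75 min 37 °C dye, 30 min RT; signal: kinetic Fluo-8 calcium fluorescence; read-out basis: % activation relative to PEA EC100 response; controls: DMSO and PEA EC100; replicates: n 1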
TAAR1 antagonist – antagonists of human TAAR1; Q96RJ0; CHO RD-HGA16 TAAR1, Fluo-8 calcium fluorescence, antagonist; inhibition, % at 3 µM; hit rate 1.5% among 360,000; AID 624466;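 active = inhibition above a per-plate cutoff, the mean inhibition of test compounds on that plate plus 3 SD, cut at about 49% in these data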
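System: CHO RD-HGA16 cells bearing hTAAR1. Reagent: EC80 β-phenethylamine stimulus. Schedule: seeding 17-24 h prior, 75-min 37 °C, 30-min RT dye loading. Signal: Fluo-8 intracellular calcium dye fluorescence, real-time kinetic reads. Read-out: % inhibition from peak post-agonist over basal fluorescence ratio. Benchmarks: vehicle wells and EC80 agonist wells. Replicates: n of 1.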
OXTR potentiate – human OXTR potentiation; P30559; CHO-OTR cells, Fluo-8 calcium fluorescence, potentiator mode; 0% = oxytocin EC15, 100% = EC100; activation, % at 3 µM; hit rate 0.061% among 320,000; AID 2445;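 active = activation above that plate's cutoff, the mean activation of tested compounds plus 3 SD, cut at about 6.6% in these data, passing the limit was not always enough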
Target sequence (P30559 whole entry, looked up): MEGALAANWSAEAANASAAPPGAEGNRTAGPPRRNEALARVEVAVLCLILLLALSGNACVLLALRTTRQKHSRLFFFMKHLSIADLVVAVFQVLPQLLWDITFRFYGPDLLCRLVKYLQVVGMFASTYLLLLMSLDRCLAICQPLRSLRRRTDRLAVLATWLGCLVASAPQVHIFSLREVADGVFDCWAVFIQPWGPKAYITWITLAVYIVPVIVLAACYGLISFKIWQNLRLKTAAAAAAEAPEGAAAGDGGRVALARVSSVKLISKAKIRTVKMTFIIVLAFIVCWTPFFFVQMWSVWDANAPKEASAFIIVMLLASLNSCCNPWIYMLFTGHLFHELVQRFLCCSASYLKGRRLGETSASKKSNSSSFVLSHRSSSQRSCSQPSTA
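Material: human OTR in CHO cells. Compound: 3.0 µM, one dose. Timing: compound 6 min at room temperature before oxytocin, 100 s read. Evaluation: % activation of max/min ratio relative to oxytocin controls. Replication: single well per compound, singlicate. Signal: Fluo-8 calcium dye fluorescence.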
OXTR agonist – human OXTR agonism. CHO-OTR cells, Fluo-8 calcium fluorescence; normalized: DMSO 0%, oxytocin 100%. activation, % at 3 µM. hit rate 0.32% among 320,000;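 active = activation above the mean of all tested compounds plus 3 SD, cutoff set per screening run, cut at about 20% in these data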;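 note: peak over basal fluorescence ratio from a 100 s FLIPR kinetic read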
V1aR counter – activates human V1a receptor in oxytocin agonist counter-screen. activation, % at 3 µM. CHO-V1R cells, Fluo-8 calcium fluorescence, agonist mode; 0% DMSO, 100% 3 nM vasopressin. P37288. hit rate 0.25% among 320,000;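 active = activation above the mean activation of all tested compounds plus 3 SD, per screening run, cut at about 20% in these data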;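 note: signal is peak over basal fluorescence ratio across a 100 second FLIPR read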
TAAR1 ag conf – confirmation of human TAAR1 agonists; CHO RD-HGA16 TAAR1, Fluo-8 calcium fluorescence; scaled: DMSO 0%, maximal phenethylamine 100%; AID 651783; hit rate 82% among 2,400; activation, % at 3 µM; shares compounds with TAAR1 ag;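 active = activation above a cutoff set at the run's mean compound activation plus 3 SD, cut at about 39% in these data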
Ga16 ag counter – counter-screen for TAAR1 agonists: nonselective agonists in parental cells | shares compounds with TAAR1 ag | CHO-Ga16 parental, Fluo-8 calcium fluorescence; normalized to maximal ATP response, DMSO zero | activation, % at 3 µM | hit rate 50% among 2,400;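 active = activation above the run cutoff, the mean activation over all tested wells plus 3 SD, cut at about 12% in these data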
TAAR1 desens – human TAAR1 agonist that also desensitizes the receptor | shares compounds with TAAR1 ag | CHO RD-HGA16 hTAAR1, Fluo-8 calcium, beta-PEA response inhibition | inhibition, % at 3 µM | hit rate 46% among 2,400 | AID 651951;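 active = inhibition above the run cutoff, the mean inhibition of all test compounds plus 3 SD, cut at about 49% in these data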;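 note: beta-PEA stimulus applied at its EC80; loss of beta-PEA calcium signal after compound pretreatment read as receptor desensitization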
Ga16 antag count – nonselective Ga16 antagonism, counter-screen; shares compounds with TAAR1 ag; CHO-Ga16 ATP-induced calcium, Fluo-8 fluorescence; inhibition, % at 3 µM; hit rate 39% among 2,400; AID 651952;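 active = inhibition above the plate's mean compound inhibition plus 3 SD, computed per plate, cut at about 22% in these data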
Large screens that a line does not name were inactive (follow-up assays come after a bar, where shown). Sampled rows, rich in hits. Any-hit rate of the full collection: about 2.3%.

O=C(NCC(c1ccco1)N1CCCCC1)c1ccc(NS(=O)(=O)c2ccc(F)cc2)cc1 (stereo unspecified)	none
CCOc1ccc(NS(=O)(=O)c2ccc(C(=O)N3CC(C)OC(C)C3)cc2)cc1 (stereo unspecified)	TAAR1 ag 130, TAAR1 antagonist 79, OXTR agonist 58, V1aR counter 51 | TAAR1 ag conf 119 | Ga16 ag counter 91 | TAAR1 desens 79 | Ga16 antag count 40
Cc1cccc(NNC(N)=S)c1C	none
COc1ccc(NS(=O)(=O)c2ccc(C(=O)N3CCC(C)CC3)cc2)cc1	TAAR1 ag 91, OXTR agonist 40, V1aR counter 24 | TAAR1 ag conf 76 | Ga16 ag counter 40 | TAAR1 desens inactive | Ga16 antag count 26
C[C@H](NC(=O)C1CCN(S(=O)(=O)c2ccccc2)CC1)C(=O)NCc1ccncc1	none (no result: OXTR potentiate, OXTR agonist, V1aR counter)
CC(C)CNC(=S)N(CCCN(C)C)Cc1cc2cc3c(cc2[nH]c1=O)OCCO3	none
CCc1ccc(/C=N/NC(=O)c2ccccn2)cc1	none
CC1NC(C)c2c(ccc3ccccc23)O1 (stereo unspecified)	none (no result: TAAR1 ag, TAAR1 antagonist, OXTR potentiate, OXTR agonist, V1aR counter) | Ga16 ag counter inactive | Ga16 antag count inactive
CCOC(=O)c1c(S(=O)(=O)NCCc2cccs2)c(C)n(C)c1C	TAAR1 ag 55 | TAAR1 ag conf inactive | Ga16 ag counter inactive | TAAR1 desens inactive | Ga16 antag count inactive
Fc1ccccc1N1CCN(C(c2cccs2)c2nnnn2CCc2ccccc2)CC1 (stereo unspecified)	TAAR1 ag 77 | TAAR1 ag conf 83 | Ga16 ag counter inactive | TAAR1 desens 56 | Ga16 antag count inactive
O=C(c1c[nH]c2ccccc12)C(O)C(c1ccccc1)N1CCOCC1 (stereo unspecified)	none
Cc1cc(C)c(C)c(S(=O)(=O)N2CCN(C(=O)c3cc(S(=O)(=O)N4CCOCC4)ccc3F)CC2)c1C	none
CC(C)C[C@H]1CN=C(Nc2ccccc2)N1CCCC1CCCC1	TAAR1 ag 57 | TAAR1 ag conf 74 | Ga16 ag counter 36 | TAAR1 desens inactive | Ga16 antag count 24
CC(=O)c1cccc(NC(=O)Cn2nc(-c3ccc(Cl)cc3)ccc2=O)c1	none
COc1ccccc1N1CCN(Cc2cn[nH]c2-c2ccc(F)cc2)CC1	TAAR1 ag 121.5 | TAAR1 ag conf 122.8 | Ga16 ag counter 80.0 | TAAR1 desens inactive | Ga16 antag count inactive
Cn1ccnc1C1CCCCN1C(=O)c1cc(COc2ccc(F)cc2F)on1 (stereo unspecified)	TAAR1 ag 56 | TAAR1 ag conf inactive | Ga16 ag counter inactive | TAAR1 desens inactive | Ga16 antag count inactive
COCCNc1nc(NCc2ccccc2)nc2ccsc12	TAAR1 ag 153, TAAR1 antagonist 104 (no result: OXTR potentiate, OXTR agonist, V1aR counter) | TAAR1 ag conf 123 | Ga16 ag counter 103 | TAAR1 desens 107 | Ga16 antag count 102
Cn1c(=O)c2c(nc(N3CCCCCC3)n2Cc2cccc3ccccc23)n(C)c1=O	TAAR1 ag 66 | TAAR1 ag conf 72 | Ga16 ag counter 42 | TAAR1 desens inactive | Ga16 antag count 28
CC(C)C[C@H]1CN=C(Nc2ccccc2)N1CCCC1CCCCC1	TAAR1 ag 58 | TAAR1 ag conf 58 | Ga16 ag counter 26 | TAAR1 desens inactive | Ga16 antag count 27
O=S(=O)(Nc1ccc(-c2cn3c(n2)SCC3)cc1)c1ccccc1F	none
O=C(Nc1ccc(C(F)(F)F)cc1)c1ccccc1	TAAR1 ag 52.2, TAAR1 antagonist 63.3 | TAAR1 ag conf inactive | Ga16 ag counter 11.6 | TAAR1 desens inactive | Ga16 antag count inactive
CSc1nsc(NN)n1	none (no result: OXTR potentiate, OXTR agonist, V1aR counter)
Cc1ccc(NC(=O)COC(=O)COc2cccc3c2OC(C)(C)C3)cc1S(=O)(=O)N1CCOCC1	none
O=C(N/N=C/c1cccnc1)c1cccc(NC(=O)c2ccccc2Cl)c1	none
CC1CCCCN1S(=O)(=O)c1ccc(C(=O)N(CCCN(C)C)c2nc3ccc(Br)cc3s2)cc1 (stereo unspecified)	TAAR1 ag 50.7 | TAAR1 ag conf 68.8 | Ga16 ag counter 52.4 | TAAR1 desens 56.8 | Ga16 antag count 56.3
COc1ccc([C@H]2/C=C\CN(S(=O)(=O)c3cccc4cccnc34)[C@@H](C)C(=O)N2Cc2ccc(F)cc2)cc1	none
C=CCN=C1NC(c2cccc(Cl)c2)C(C(=O)OC)=C(C)N1Cc1cccc(C(F)(F)F)c1 (stereo unspecified)	TAAR1 ag 67, TAAR1 antagonist 81 (no result: OXTR potentiate, OXTR agonist, V1aR counter) | TAAR1 ag conf inactive | Ga16 ag counter 27 | TAAR1 desens 56 | Ga16 antag count 51
Fc1ccccc1CCNc1c2c(nc3ncnn13)CCCC2	none
CN1CCNC(=O)C1CC(=O)NCCc1ccccc1F (stereo unspecified)	TAAR1 ag 74.3 | TAAR1 ag conf 88.7 | Ga16 ag counter inactive | TAAR1 desens 59.3 | Ga16 antag count inactive
CCN(CC)CCc1c(C)[nH]c(C(=O)OCc2ccccc2)c1C	TAAR1 ag 71.1 | TAAR1 ag conf 73.1 | Ga16 ag counter inactive | TAAR1 desens 73.5 | Ga16 antag count inactive
COc1ccccc1NS(=O)(=O)c1cccc(NC(=O)Nc2ccc(Cl)cc2)c1	TAAR1 ag 56.2, TAAR1 antagonist 76.2 | TAAR1 ag conf 45.9 | Ga16 ag counter 19.2 | TAAR1 desens 93.0 | Ga16 antag count 58.0
O=C(CSc1nc2scc(-c3ccccc3)c2c(=O)[nH]1)NCCc1ccccc1	TAAR1 ag 63.9 | TAAR1 ag conf 64.2 | Ga16 ag counter inactive | TAAR1 desens inactive | Ga16 antag count inactive
CCOC(=O)c1ccc(S(=O)(=O)N2CCN(CC(O)COc3cccc(C(C)=O)c3)CC2)cc1 (stereo unspecified)	none (no result: OXTR potentiate, OXTR agonist, V1aR counter)
Cc1cc(/C=N/NC(=O)CC2(C)OCCO2)c(C)n1-c1cc(Cl)cc(Cl)c1	TAAR1 ag 71.5 | TAAR1 ag conf 84.5 | Ga16 ag counter 50.2 | TAAR1 desens inactive | Ga16 antag count inactive
COc1ccc(N(C)S(=O)(=O)c2cccc(C(=O)Nc3nc(C)cs3)c2)cc1	none
Cc1ccc(C(=O)Nn2c(O)c(C=C3N=c4ccccc4=N3)sc2=S)cc1	TAAR1 ag 54 | TAAR1 ag conf 52 | Ga16 ag counter inactive | TAAR1 desens 59 | Ga16 antag count 23

Screens deposited in PubChem BioAssay by The Scripps Research Institute Molecular Screening Center.
